The results in this text go back to ChEMBL document CHEMBL4706642, “Discovery of a Potent Dual Inhibitor of Acetylcholinesterase and Butyrylcholinesterase with Antioxidant Activity that Alleviates Alzheimer-like Pathology in Old APP/PS1 Mice” (J Med Chem, 2021).

Each structure is given as a SMILES string. Activity calls are given as the source filed them. The rule behind the calls is not given here.

Assay [1] has as its target T1, Acetylcholinesterase (Homo sapiens, UniProt P22303). In words: Mixed-type inhibition of recombinant human AChE using varying concentration of acetylthiocholine iodide as substrate at 0.17 to 1.36 nM by Lineweaver-burk plot analysis. The method, boiled down: (§1)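 Kinetics on human recombinant AChE with acetylthiocholine at 0.113–0.566 mM and inhibitor at 0.17–1.36 nM. Lineweaver–Burk plots were fitted by weighted least squares. Ki was taken as the negative x-intercept of a replot of slopes vs [I]. K'i came from a plot of apparent 1/vmax vs [I]. Two independent experiments, each in triplicate.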

Assay [2] concerns the target Acetylcholinesterase (Electrophorus electricus) (UniProt O42275). In words: Displacement of propidium iodide from PAS-region of electric eel AChE assessed as decrease in fluorescence intensity by spectrofluorimetric analysis. The method, boiled down:
(§2)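 Back-titration fluorescence assay using electric eel AChE (type VI-S). Inhibitor was added in successive aliquots from a MeOH stock. Emission was read at 602 nm with excitation at 535 nm, after subtracting blanks. […] Three independent experiments.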

The target of assay [3] is Acetylcholinesterase (Electrophorus electricus, UniProt O42275). In words: Displacement of propidium iodide from PAS-region of electric eel AChE assessed as dissociation constant by spectrofluorimetric analysis. In a few lines: as §2
Chain of Acetylcholinesterase (Electrophorus electricus, UniProt O42275) (O42275 whole entry): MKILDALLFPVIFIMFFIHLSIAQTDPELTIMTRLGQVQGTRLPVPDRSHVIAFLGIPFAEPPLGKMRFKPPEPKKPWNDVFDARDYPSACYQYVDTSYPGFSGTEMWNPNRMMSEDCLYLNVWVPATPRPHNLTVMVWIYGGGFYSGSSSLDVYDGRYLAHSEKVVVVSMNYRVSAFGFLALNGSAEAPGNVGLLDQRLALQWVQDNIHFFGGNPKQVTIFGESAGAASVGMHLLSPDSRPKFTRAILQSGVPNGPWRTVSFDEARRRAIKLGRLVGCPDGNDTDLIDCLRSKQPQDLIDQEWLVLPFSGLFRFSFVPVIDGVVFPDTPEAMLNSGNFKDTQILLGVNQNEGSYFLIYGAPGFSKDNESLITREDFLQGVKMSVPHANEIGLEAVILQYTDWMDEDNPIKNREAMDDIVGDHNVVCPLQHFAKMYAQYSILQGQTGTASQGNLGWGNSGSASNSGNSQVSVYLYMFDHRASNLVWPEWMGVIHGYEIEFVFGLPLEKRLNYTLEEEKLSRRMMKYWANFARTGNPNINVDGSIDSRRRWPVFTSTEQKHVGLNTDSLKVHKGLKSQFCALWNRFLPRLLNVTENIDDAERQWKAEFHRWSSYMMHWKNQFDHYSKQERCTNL
In assay [4] the target is Acetylcholinesterase (Electrophorus electricus) (UniProt O42275). The assay is described as follows: Displacement of propidium iodide from PAS-region of electric eel AChE assessed as decrease in fluorescence intensity at 4 to 64 uM by spectrofluorimetric analysis relative to control. The arrangement: scale not given: the % may be the effect or the level left. As to conditions: dose 4-64 µM. The method, boiled down: as §2
Chain of Acetylcholinesterase (Electrophorus electricus) (O42275 24-633 limits assumed): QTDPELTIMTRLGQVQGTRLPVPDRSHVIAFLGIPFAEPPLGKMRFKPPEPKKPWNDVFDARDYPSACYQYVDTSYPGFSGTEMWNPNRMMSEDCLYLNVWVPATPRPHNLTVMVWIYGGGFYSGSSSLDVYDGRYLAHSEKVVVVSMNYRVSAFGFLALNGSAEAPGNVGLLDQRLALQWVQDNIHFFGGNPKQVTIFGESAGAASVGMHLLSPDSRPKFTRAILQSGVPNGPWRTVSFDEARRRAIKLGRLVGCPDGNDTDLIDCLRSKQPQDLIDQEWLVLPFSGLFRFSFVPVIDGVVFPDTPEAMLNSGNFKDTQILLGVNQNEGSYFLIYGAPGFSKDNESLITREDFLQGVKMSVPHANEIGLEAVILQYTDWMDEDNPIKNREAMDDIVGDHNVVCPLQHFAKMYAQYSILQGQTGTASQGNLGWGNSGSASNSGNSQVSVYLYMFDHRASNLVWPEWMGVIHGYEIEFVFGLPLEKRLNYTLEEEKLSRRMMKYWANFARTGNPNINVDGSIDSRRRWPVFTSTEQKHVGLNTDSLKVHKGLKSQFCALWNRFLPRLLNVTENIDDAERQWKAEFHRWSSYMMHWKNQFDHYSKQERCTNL

The target of assay [5] is T1, Acetylcholinesterase. In words: Mixed-type inhibition of recombinant human AChE assessed as inhibition constant using acetylthiocholine iodide as substrate by Cornish-Bowden plot analysis. In a few lines: as §1
In assay [6] the target is T1, Acetylcholinesterase. The assay is described as follows: Mixed-type inhibition of recombinant human AChE assessed as dissociation constant for protein-substrate-compound complex using acetylthiocholine iodide as substrate by Cornish-Bowden plot analysis. The method, boiled down:
as §1

In the next assay the target is Cholinesterase (Homo sapiens, UniProt P06276). The assay is described as follows: Inhibition of human serum BChE using butyrylthiocholineiodide as substrate preincubated for 20 mins followed by substrate addition by Ellman's method relative to parent compound. Type of assay: cell-free.
Chain of Cholinesterase (P06276 whole entry): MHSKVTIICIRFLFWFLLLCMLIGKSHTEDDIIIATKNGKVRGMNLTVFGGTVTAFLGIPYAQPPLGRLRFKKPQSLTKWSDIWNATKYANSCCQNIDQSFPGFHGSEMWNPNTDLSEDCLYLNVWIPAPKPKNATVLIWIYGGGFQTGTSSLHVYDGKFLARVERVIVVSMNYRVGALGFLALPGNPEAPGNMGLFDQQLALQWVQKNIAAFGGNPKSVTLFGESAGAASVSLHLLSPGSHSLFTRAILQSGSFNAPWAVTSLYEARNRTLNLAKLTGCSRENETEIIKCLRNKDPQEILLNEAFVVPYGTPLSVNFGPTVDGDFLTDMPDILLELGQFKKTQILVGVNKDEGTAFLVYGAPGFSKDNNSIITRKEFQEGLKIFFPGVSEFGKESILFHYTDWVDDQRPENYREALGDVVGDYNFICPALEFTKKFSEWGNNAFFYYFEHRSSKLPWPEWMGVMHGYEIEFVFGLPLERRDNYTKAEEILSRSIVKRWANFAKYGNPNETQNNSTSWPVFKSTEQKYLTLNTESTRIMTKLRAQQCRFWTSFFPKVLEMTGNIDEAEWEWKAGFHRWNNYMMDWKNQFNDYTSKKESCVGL
For assay [7], the system named is Mus musculus. In words: Cognitive enhancing effect in 11 months old APP/PS1 double mutant-transgenic mouse model assessed as increase in preference index for object at 2 mg/kg, ip administered thrice a week for 4 weeks by novel object recognition test. It is filed as functional, organism-based. In a few lines: (§3)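 Male APP/PS1 mice received 2 mg/kg i.p. in saline (or vehicle), three times per week for 4 weeks. Preference index = time exploring the relocated or novel object divided by total time exploring both objects. Mean ± SEM, n = 7 per group; one-way ANOVA with Bonferroni post hoc.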

For assay [8], the system named is Mus musculus. In words: Cognitive enhancing effect in 11 months old APP/PS1 double mutant-transgenic mouse model assessed as increase in preference index for object at 2 mg/kg, ip administered thrice a week for 4 weeks by novel object localization test. It is filed as functional, organism-based. In a few lines: as §3
For assay [9], the system named is Mus musculus. In words: Antialzheimer activity in 11 months old APP/PS1 double mutant-transgenic mouse model assessed as amyloid beta42 levels in hippocampus at 2 mg/kg, ip administered thrice a week for 4 weeks by ELISA (Rvb= 69.0 +/- 4.54 pg/ml). Type of assay: functional. The method, boiled down:
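Male APP/PS1 mice received 2 mg/kg i.p. in saline (or vehicle), three times weekly for 4 weeks. After the behavioral tests, hippocampus was collected and Aβ40 and Aβ42 were measured with a specific ELISA kit. Mean ± SEM, n = 7 mice per group; one-way ANOVA with Bonferroni post hoc.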

T1 sequence (P22303 whole entry): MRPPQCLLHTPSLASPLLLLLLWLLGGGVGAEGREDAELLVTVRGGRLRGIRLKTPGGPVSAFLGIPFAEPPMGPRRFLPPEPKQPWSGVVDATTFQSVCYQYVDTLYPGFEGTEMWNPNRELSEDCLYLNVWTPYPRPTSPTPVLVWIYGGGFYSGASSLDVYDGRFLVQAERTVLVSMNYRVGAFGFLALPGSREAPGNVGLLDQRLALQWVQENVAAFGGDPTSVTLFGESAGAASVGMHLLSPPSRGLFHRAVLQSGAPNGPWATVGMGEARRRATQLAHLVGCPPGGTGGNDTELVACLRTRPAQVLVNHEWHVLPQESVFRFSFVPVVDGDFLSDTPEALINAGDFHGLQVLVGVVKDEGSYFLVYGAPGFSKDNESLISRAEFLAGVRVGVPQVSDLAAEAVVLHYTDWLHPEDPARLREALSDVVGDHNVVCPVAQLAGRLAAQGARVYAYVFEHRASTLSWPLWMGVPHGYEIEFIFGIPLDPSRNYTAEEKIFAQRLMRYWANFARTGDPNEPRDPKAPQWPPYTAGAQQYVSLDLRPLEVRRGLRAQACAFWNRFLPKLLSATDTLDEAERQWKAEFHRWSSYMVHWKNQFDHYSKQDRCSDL

With `COc1cc(CNC(=O)CCCCCCNc2c3c(nc4cc(Cl)ccc24)CC2C=C(C)CC3C2)ccc1O` (stereo unspecified), the Kd at Acetylcholinesterase [1] was 940 pM; on Acetylcholinesterase [3] it was 3590 pM. The inhibition entry at Acetylcholinesterase [1] (dose 0.17-1.36 nM) is “Active”. The Activity entry was “Dose-dependent effect” in assay [2] and 23% in assay [4]. The inhibitory constant (Ki) came out at 680 pM at Acetylcholinesterase [5] and 940 pM at Acetylcholinesterase [6].
In the case of `COc1cc(CNC(=O)Cc2cn(CCCCC3=CC4Cc5nc6cc(Cl)ccc6c(N)c5C(C3)C4)nn2)ccc1O` (stereo unspecified), the fold change (FC) at Cholinesterase amounted to 25. Further, the outcome in the assay with Mus musculus [7] and with Mus musculus [8] was Active. The Activity in the assay with Mus musculus [9] was 62.6 pg/mL.
